Source: ChEMBL document CHEMBL3774342, “Indole Based Weapons to Fight Antibiotic Resistance: A Structure-Activity Relationship Study” (J Med Chem, 2016)
In brackets after ≈: the same amount, converted by molar mass.

What was measured:
[1] = tested on: Staphylococcus aureus; experiment: Antimicrobial activity against Staphylococcus aureus 1199B by microdilution method; assay type: functional
Procedure, shortened: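 MIC by broth microdilution following CLSI guidelines against S. aureus SA-1199B, a strain that overexpresses norA. Run on compounds giving at least 80% EtBr efflux inhibition and on selected weaker ones.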

[2] = biological target: T1, Quinolone resistance protein NorA (Staphylococcus aureus) (UniProt P0A0J7); experiment: Inhibition of NorA efflux pump in Staphylococcus aureus 1199B assessed as reduction in EtBr efflux at 50 uM incubated for 20 mins measured for 5 mins by real-time fluorometric analysis
T1 sequence (whole entry): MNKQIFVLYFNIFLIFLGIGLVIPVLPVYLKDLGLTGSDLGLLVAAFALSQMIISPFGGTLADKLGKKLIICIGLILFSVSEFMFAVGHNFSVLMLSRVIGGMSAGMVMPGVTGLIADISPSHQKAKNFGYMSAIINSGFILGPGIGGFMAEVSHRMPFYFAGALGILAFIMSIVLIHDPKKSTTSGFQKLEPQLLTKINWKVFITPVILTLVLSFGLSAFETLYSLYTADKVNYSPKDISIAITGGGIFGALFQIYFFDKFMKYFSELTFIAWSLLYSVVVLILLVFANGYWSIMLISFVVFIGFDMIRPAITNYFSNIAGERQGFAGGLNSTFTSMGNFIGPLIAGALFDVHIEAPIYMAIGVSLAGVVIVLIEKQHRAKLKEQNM
Procedure, shortened: (§1)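 SA-1199B (norA-overexpressing) grown overnight in cation-supplemented Mueller-Hinton broth, diluted 25-fold and grown at 35 °C to OD600 0.7–0.8. Loaded with EtBr 25 µM plus CCCP 100 µM (final), then resuspended in fresh broth. Fluorescence read at ex 485/em 645 nm for 5 min, ± compound. Efflux inhibition in % relative to untreated cells; screened at 50 µM. IC50 from concentration series; triplicate, two technical replicates each.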

[3] = tested on: Liver microsome; experiment: Drug level in human liver microsomes treated with Ethyl 1-Benzyl-2-methyl-5-(2-(piperazin-1-yl)ethoxy)-1H-indole-3-carboxylate at 10 uM preincubated for 5 mins followed by NADPH addition measured after 30 mins by HPLC-MS/MS analysis; assay type: ADME; details: 0.5 h
Procedure, shortened: (§2)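 Human liver microsomes at 0.5 mg protein/ml in 100 mM potassium phosphate pH 7.4. Substrate at 10 µM final, pre-incubated 5 min at 37 °C with shaking, then started with 1 mM NADPH. Quenched at 0 and 30 min with cold acetonitrile containing labetalol internal standard. Spun 12000 g, 5 min, 4 °C; supernatant analysed by UHPLC C18 HPLC-MS/MS.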

[4] = biological target: T2, Quinolone resistance protein NorA (Staphylococcus aureus, UniProt P0A0J7); experiment: Inhibition of NorA efflux pump in Staphylococcus aureus 1199B assessed as reduction in EtBr efflux incubated for 20 mins measured for 5 mins by real-time fluorometric analysis; procedure, shortened: as §1
T2 sequence (P0A0J7 whole entry): T1 sequence (whole entry)

[5] = tested on: Liver microsome; experiment: Drug level in human liver microsomes treated with Ethyl 5-(3-Aminopropoxy)-1-benzyl-2-methyl-(1H)-indole-3-carboxylate at 10 uM preincubated for 5 mins followed by NADPH addition measured after 30 mins by HPLC-MS/MS analysis; assay type: ADME; details: 0.5 h; procedure, shortened: as §2
[6] = tested on: Liver microsome; experiment: Drug level in human liver microsomes treated with Ethyl 1-Benzyl-2-methyl-5-(3-(piperazin1-yl)propoxy)-(1H)-indole-3-carboxylate at 10 uM preincubated for 5 mins followed by NADPH addition measured after 30 mins by HPLC-MS/MS analysis; assay type: ADME; details: 0.5 h; procedure, shortened: as §2
[7] = Metabolic stability in human liver microsomes assessed as compound remaining after at 10 uM preincubated for 5 mins followed by NADPH addition measured after 30 mins by HPLC-MS/MS analysis; assay type: ADME; details: read-out: Stability; procedure, shortened: as §2
[8] = Solubility of the compound in D2O solution at 25 degC by 1H NMR analysis; assay type: physicochemical
Procedure, shortened: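 1H NMR in D2O at 25 °C with TSP internal standard, following a literature procedure.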

[9] = tested on: Liver microsome; experiment: Drug level in human liver microsomes treated with Ethyl 1-(2-Methoxybenzyl)-2-methyl-5-(3-(piperidin-1-yl)-propoxy)-1H-indole-3-carboxylate at 10 uM preincubated for 5 mins followed by NADPH addition measured after 30 mins by HPLC-MS/MS analysis; assay type: ADME; details: 0.5 h; procedure, shortened: as §2
[10] = biological target: T1, Quinolone resistance protein NorA (Staphylococcus aureus); experiment: Inhibition of NorA efflux pump in Staphylococcus aureus assessed as potentiation of ciprofloxacin-mediated antibacterial activity at 1.5 ug/ml relative to control
[11] = tested on: Liver microsome; experiment: Drug level in human liver microsomes treated with Ethyl 1-benzyl-2-methyl-5-(3-(piperidin-1-yl)propoxy)-1H-indole-3-carboxylate at 10 uM preincubated for 5 mins followed by NADPH addition measured after 30 mins by HPLC-MS/MS analysis; assay type: ADME; details: 0.5 h; procedure, shortened: as §2

CCOC(=O)c1c(C)n(Cc2ccccc2)c2ccc(OCCCN3CCCCCC3)cc12
MIC [1]: > 100 µg/mL | inhibition [2]: 77.4%

CCOC(=O)c1c(C)n(Cc2ccccc2)c2ccc([N+](=O)[O-])cc12
inhibition [2]: 9.1%

Cc1c(C(=O)O)c2cc(OCCN3CCNCC3)ccc2n1Cc1ccccc1
Drug metabolism [3]: metabolite_detected

CCOC(=O)c1c(C)n(Cc2cccc([N+](=O)[O-])c2)c2ccc(OCCCN3CCCCC3)cc12
MIC [1]: > 100 µg/mL | inhibition [2]: 85.1% | IC50 [4]: 4.4 µM

CCOC(=O)c1c(C)n(Cc2ccccc2)c2ccc(OCCCN3CCOCC3)cc12
MIC [1]: > 100 µg/mL | inhibition [2]: 98.6% | IC50 [4]: 10.6 µM

CCOC(=O)c1c(C)n(CCc2ccccc2)c2ccc(OCCCN3CCCCC3)cc12
MIC [1]: > 100 µg/mL | inhibition [2]: 99.3% | IC50 [4]: 13.7 µM

CCOC(=O)c1c(C)[nH]c2ccc(OCCCN)cc12
Drug metabolism [5]: metabolite_detected

CCOC(=O)c1c(C)n(Cc2cccc(C)c2)c2ccc(OCCCN3CCCCC3)cc12
MIC [1]: 50 µg/mL (≈ 111 µM) | inhibition [2]: 70.9% | IC50 [4]: 6.1 µM

CCOC(=O)c1c(C)n(Cc2ccccc2)c2ccc(OCC(O)CN)cc12 (configuration not stated)
MIC [1]: > 100 µg/mL | inhibition [2]: 100% | IC50 [4]: 17.1 µM

CCOC(=O)c1c(C)[nH]c2ccc(OCCN3CCNCC3)cc12
Drug metabolism [3]: metabolite_detected

CCOC(=O)c1c(C)n(Cc2ccccc2)c2ccc(OCCN3CCCCC3)cc12
MIC [1]: > 100 µg/mL | inhibition [2]: 100% | IC50 [4]: 11.6 µM

Cc1c(C(=O)O)c2cc(OCCCN3CCNCC3)ccc2n1Cc1ccccc1
Drug metabolism [6]: metabolite_detected

CCOC(=O)Cc1c(C)n(Cc2ccccc2)c2ccc(OCCCN3CCCCCC3)cc12
MIC [1]: 100 µg/mL (≈ 216 µM) | inhibition [2]: 98.4% | IC50 [4]: 6.1 µM

CCOC(=O)c1c(C)n(Cc2ccccc2[N+](=O)[O-])c2ccc(OCCCN3CCCCC3)cc12
MIC [1]: > 100 µg/mL | remaining at 0.5 h, 10 µM [7]: 89% | solubility [8]: 14 µM (≈ 6.71 µg/mL) | inhibition [2]: 91.8% | IC50 [4]: 6.3 µM

CCOC(=O)c1c(C)n(Cc2cccc(OC)c2)c2ccc(OCCCN3CCCCC3)cc12
MIC [1]: > 100 µg/mL | inhibition [2]: 77.1% | IC50 [4]: 7.3 µM

CCOC(=O)c1c(C)n(Cc2cccc(F)c2)c2ccc(OCCCN3CCCCC3)cc12
MIC [1]: > 100 µg/mL | inhibition [2]: 89.7% | IC50 [4]: 6.1 µM

CCOC(=O)c1c(C)n(Cc2ccccc2)c2ccc(OCC(O)CN3CCOCC3)cc12 (configuration not stated)
MIC [1]: > 100 µg/mL | inhibition [2]: 99% | IC50 [4]: 17 µM

CCOC(=O)c1c(C)n(Cc2ccc(C)cc2)c2ccc(OCCCN3CCCCC3)cc12
MIC [1]: 25 µg/mL (≈ 55.7 µM) | inhibition [2]: 58.3% | IC50 [4]: 6.7 µM

CCOC(=O)c1c(C)n(Cc2ccccc2)c2ccc(OC(C)=O)cc12
inhibition [2]: 20.4%

CCOC(=O)c1c(C)n(Cc2ccccc2)c2ccc(O)cc12
MIC [1]: > 100 µg/mL | inhibition [2]: 1%

CCOC(=O)c1c(C)n(Cc2ccccc2)c2ccc(OCCCN3CCC(F)(F)CC3)cc12
inhibition [2]: 25.9%

Cc1cc2cc(OCCCN3CCCCC3)ccc2n1Cc1ccccc1
MIC [1]: 0.63 µg/mL (≈ 1.74 µM) | remaining at 0.5 h, 10 µM [7]: 100% | solubility [8]: 70 µM (≈ 25.4 µg/mL) | inhibition [2]: 95.6% | IC50 [4]: 6.6 µM

CCOC(=O)c1c(C)n(Cc2ccccc2F)c2ccc(OCCCN3CCCCC3)cc12
MIC [1]: > 100 µg/mL | inhibition [2]: 89% | IC50 [4]: 4.8 µM

CCOC(=O)c1c(C)n(Cc2ccc([N+](=O)[O-])cc2)c2ccc(OCCCN3CCCCC3)cc12
MIC [1]: > 100 µg/mL | inhibition [2]: 89.9% | IC50 [4]: 6.5 µM

CCOC(=O)c1c(C)n(Cc2ccc(OC)cc2)c2ccc(OCCCN3CCCCC3)cc12
MIC [1]: > 100 µg/mL | inhibition [2]: 77.7% | IC50 [4]: 7.1 µM

CCOC(=O)c1c(C)n(Cc2ccccc2)c2ccc(OCCc3ccccc3)cc12
MIC [1]: > 100 µg/mL | inhibition [2]: 4.7%

CCOC(=O)c1c(C)n(Cc2ccccc2)c2ccc(OCCCN3CCN(C)CC3)cc12
MIC [1]: > 100 µg/mL | inhibition [2]: 100% | IC50 [4]: 11.9 µM

CCOC(=O)c1c(C)n(Cc2ccc(F)cc2)c2ccc(OCCCN3CCCCC3)cc12
MIC [1]: > 100 µg/mL | inhibition [2]: 91.1% | IC50 [4]: 8.7 µM

CCOC(=O)c1c(C)n(Cc2ccccc2)c2ccc(OCCCNCc3ccccc3)cc12
inhibition [2]: 45.4%

CCOC(=O)c1c(C)n(Cc2ccccc2O)c2ccc(OCCCN3CCCCC3)cc12
Drug metabolism [9]: metabolite_detected

O=[N+]([O-])c1ccc2[nH]c(-c3ccccc3)cc2c1
fold change (FC) [10]: 4

CCOC(=O)c1c(C)n(Cc2ccccc2)c2ccc(OCCCCN3CCNCC3)cc12
MIC [1]: > 100 µg/mL | inhibition [2]: 71.9%

CCOC(=O)c1c(C)n(Cc2ccccc2)c2ccc(OCCN)cc12
inhibition [2]: 67.7%

CCOC(=O)c1c(C)n(Cc2ccc(C(F)(F)F)cc2)c2ccc(OCCCN3CCCCC3)cc12
MIC [1]: > 100 µg/mL | inhibition [2]: 77.7% | IC50 [4]: 14.1 µM

Cc1c(C(=O)O)c2cc(OCCCN)ccc2n1Cc1ccccc1
Drug metabolism [5]: metabolite_detected

CCOC(=O)c1c(C)n(Cc2ccccc2)c2ccc(OCCN(C)C)cc12
MIC [1]: > 100 µg/mL | inhibition [2]: 98.2% | IC50 [4]: 22.5 µM

CCOC(=O)c1c(C)n(Cc2ccccc2)c2ccc(OCC(O)CN3CCCCCC3)cc12 (configuration not stated)
MIC [1]: 100 µg/mL (≈ 215 µM) | inhibition [2]: 92.8% | IC50 [4]: 6.8 µM

CCOC(=O)c1c(C)n(Cc2ccccc2)c2ccc(OCCN3CCN(C)CC3)cc12
MIC [1]: > 100 µg/mL | inhibition [2]: 99.7% | IC50 [4]: 10.1 µM

CCOC(=O)c1c(C)[nH]c2ccc(OCCCN3CCCCC3)cc12
Drug metabolism [11]: metabolite_detected | inhibition [2]: 34.2% | Drug metabolism [9]: metabolite_detected

CCOC(=O)c1c(C)[nH]c2ccc(OCCCN3CCNCC3)cc12
Drug metabolism [6]: metabolite_detected

Cc1c(C(=O)O)c2cc(OCCCN3CCCCC3)ccc2n1Cc1ccccc1
Drug metabolism [11]: metabolite_detected | inhibition [2]: 0%

CCOC(=O)c1c(C)n(Cc2ccccc2)c2ccc(OCC(N)CO)cc12 (configuration not stated)
MIC [1]: > 100 µg/mL | inhibition [2]: 100% | IC50 [4]: 10.4 µM

CCOC(=O)c1c(C)n(Cc2ccccc2C)c2ccc(OCCCN3CCCCC3)cc12
MIC [1]: 25 µg/mL (≈ 55.7 µM) | inhibition [2]: 54% | IC50 [4]: 4.8 µM

CCOC(=O)c1c(C)n(Cc2cccc(C(F)(F)F)c2)c2ccc(OCCCN3CCCCC3)cc12
MIC [1]: > 100 µg/mL | inhibition [2]: 12.9% | IC50 [4]: 14.2 µM

CCOC(=O)c1c(C)n(Cc2ccccc2)c2ccc(OCCN3CCOCC3)cc12
MIC [1]: > 100 µg/mL | inhibition [2]: 90.9% | IC50 [4]: 16.8 µM

CCOC(=O)c1c(C)n(Cc2ccccc2)c2ccc(OCC(O)CN3CCCCC3)cc12 (configuration not stated)
MIC [1]: > 100 µg/mL | inhibition [2]: 99.3% | IC50 [4]: 5.8 µM

CCOC(=O)c1c(C)n(Cc2ccccc2)c2ccc(C(F)(F)F)cc12
inhibition [2]: 36.6%

CCOC(=O)c1c(C)n(Cc2ccccc2)c2ccc(OCC(CF)N3CCCCC3)cc12 (configuration not stated)
MIC [1]: > 100 µg/mL | inhibition [2]: 38.5%

CCOC(=O)c1c(C)n(Cc2ccccc2)c2ccc(OCCCCN)cc12
MIC [1]: 100 µg/mL (≈ 263 µM) | inhibition [2]: 93.7% | IC50 [4]: 6.7 µM
